What was measured:
[1] = test system: Salmonella typhimurium strain TA1537; assay: Bacterial reverse mutation assay; assay type: cell-based
[2] = test system: L5178Y Tk^+/− mouse lymphoma cells; assay: In vitro comet assay; assay type: cell-based; conditions: 4 hr
[3] = test system: CHL cells; assay: Cytotoxicity assay; assay type: cell-based, Chinese hamster; conditions: 7.81 to 1,000 μg/ml, 24 hr treatments
How it was run: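 MTT viability test. Cells were seeded at 1 × 10^4 per well overnight, then exposed 24 hr to test compound; CHL range 7.81 to 1,000 μg/ml. MTT was added at 0.5 mg/ml final for 4 hr at 37℃, followed by DMSO lysis and absorbance at 550 nm. Values are percent of untreated control, with triplicate samples in three independent experiments; IC50 was calculated for CHL.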

[4] = test system: L5178Y Tk^+/− mouse lymphoma cells; assay: Cytotoxicity assay; assay type: cell-based
[5] = test system: S. typhimurium strains (TA98, TA100, TA1535, and TA1537) or E. coli strain (WP2 uvrA); assay: Bacterial reverse mutation assay, all five tester strains; assay type: cell-based, Salmonella typhimurium, Escherichia coli
How it was run: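 Pre-incubation Ames test per OECD 471 with S. typhimurium TA98, TA100, TA1535, TA1537 and E. coli WP2 uvrA. Bacteria plus test compound in DMSO (DMSO as negative control), with S9 mix (10% S9 plus cofactors) or 0.1 M phosphate buffer pH 7.4, were incubated 20 min at 37℃ shaking. Plated in histidine/biotin or tryptophan top agar, incubated 48 hr at 37℃, revertants counted. Triplicate plates; dose ratio about 2.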

[6] = test system: 2 Gy irradiated Chinese hamster ovary (CHO)-K1 cells; conditions: 2 Gy irradiated CHO-K1 cells; cited from earlier work

SMILES: Oc1ccc(-c2ccc3cc(O)ccc3c2)c(O)c1 [HS-1793, 4-(6-hydroxy-2-naphthyl)-1,3-benzenediol]
- Number of reverse mutants/plate (Mean ± SD) ([1]; TA1537, without S9 activation, 312.5 μg/plate): 13 ± 4 reverse mutants/plate
- Number of reverse mutants/plate (Mean ± SD) ([1]; TA1537, without S9 activation, 625 μg/plate): 14 ± 3 reverse mutants/plate
- Number of reverse mutants/plate (Mean ± SD) ([1]; TA1537, without S9 activation, 1,250 μg/plate): 15 ± 6 reverse mutants/plate
- Number of reverse mutants/plate (Mean ± SD) ([1]; TA1537, without S9 activation, 2,500 μg/plate): 18 ± 1 reverse mutants/plate
- Number of reverse mutants/plate (Mean ± SD) ([1]; TA1537, without S9 activation, 5,000 μg/plate): 13 ± 2 reverse mutants/plate
- % DNA in tail ([2]; S9 Mix (+), 3.9 μg/ml): 0.98 ± 0.13%
- Olive moment ([2]; S9 Mix (+), 3.9 μg/ml): 0.41 ± 0.04 μm
- Tail length ([2]; S9 Mix (+), 3.9 μg/ml): 0.86 ± 0.04 μm
- Tail moment ([2]; S9 Mix (+), 3.9 μg/ml): 0.04 ± 0.01 μm
- % DNA in tail ([2]; S9 Mix (+), 7.8 μg/ml): 1.16 ± 0.08%
- Olive moment ([2]; S9 Mix (+), 7.8 μg/ml): 0.56 ± 0.06 μm
- Tail length ([2]; S9 Mix (+), 7.8 μg/ml): 0.95 ± 0.13 μm
- Tail moment ([2]; S9 Mix (+), 7.8 μg/ml): 0.06 ± 0.01 μm
- % DNA in tail ([2]; S9 Mix (+), 15.5 μg/ml): 1.42 ± 0.16%
- Olive moment ([2]; S9 Mix (+), 15.5 μg/ml): 0.78 ± 0.12 μm
- Tail length ([2]; S9 Mix (+), 15.5 μg/ml): 1.04 ± 0.06 μm
- Tail moment ([2]; S9 Mix (+), 15.5 μg/ml): 0.13 ± 0.02 μm
- % DNA in tail ([2]; S9 Mix (+), 31 μg/ml): 1.58 ± 0.11%
- Olive moment ([2]; S9 Mix (+), 31 μg/ml): 0.80 ± 0.17 μm
- Tail length ([2]; S9 Mix (+), 31 μg/ml): 1.17 ± 0.07 μm
- Tail moment ([2]; S9 Mix (+), 31 μg/ml): 0.09 ± 0.02 μm
- % DNA in tail ([2]; S9 Mix (+), 62 μg/ml): 1.65 ± 0.09%
- Olive moment ([2]; S9 Mix (+), 62 μg/ml): 0.85 ± 0.15 μm
- Tail length ([2]; S9 Mix (+), 62 μg/ml): 1.20 ± 0.03 μm
- Tail moment ([2]; S9 Mix (+), 62 μg/ml): 0.15 ± 0.01 μm
- % DNA in tail ([2]; S9 Mix (−), 3.9 μg/ml): 0.93 ± 0.21%
- Olive moment ([2]; S9 Mix (−), 3.9 μg/ml): 0.42 ± 0.03 μm
- Tail length ([2]; S9 Mix (−), 3.9 μg/ml): 1.49 ± 0.36 μm
- Tail moment ([2]; S9 Mix (−), 3.9 μg/ml): 0.03 ± 0.01 μm
- % DNA in tail ([2]; S9 Mix (−), 7.8 μg/ml): 1.09 ± 0.37%
- Olive moment ([2]; S9 Mix (−), 7.8 μg/ml): 0.62 ± 0.05 μm
- Tail length ([2]; S9 Mix (−), 7.8 μg/ml): 1.98 ± 0.27 μm
- Tail moment ([2]; S9 Mix (−), 7.8 μg/ml): 0.07 ± 0.02 μm
- % DNA in tail ([2]; S9 Mix (−), 15.5 μg/ml): 1.61 ± 0.49%
- Olive moment ([2]; S9 Mix (−), 15.5 μg/ml): 0.75 ± 0.07 μm
- Tail length ([2]; S9 Mix (−), 15.5 μg/ml): 2.11 ± 0.41 μm
- Tail moment ([2]; S9 Mix (−), 15.5 μg/ml): 0.13 ± 0.03 μm
- % DNA in tail ([2]; S9 Mix (−), 31 μg/ml): 2.13 ± 0.36%
- Olive moment ([2]; S9 Mix (−), 31 μg/ml): 0.98 ± 0.09 μm
- Tail length ([2]; S9 Mix (−), 31 μg/ml): 2.75 ± 0.37 μm
- Tail moment ([2]; S9 Mix (−), 31 μg/ml): 0.16 ± 0.03 μm
- % DNA in tail ([2]; S9 Mix (−), 62 μg/ml): 2.52 ± 0.34%
- Olive moment ([2]; S9 Mix (−), 62 μg/ml): 1.01 ± 0.07 μm
- Tail length ([2]; S9 Mix (−), 62 μg/ml): 2.82 ± 0.46 μm
- Tail moment ([2]; S9 Mix (−), 62 μg/ml): 0.21 ± 0.05 μm
- % DNA in the tail, tail length, TM, or OM versus vehicle ([2]; presence or absence of metabolic activation): No significant differences
- Cell viability (MTT) [3]: decreased in dose dependent manner
- Cell viability (MTT) ([4]; 62.5 μg/ml for 4 hr): no reduction of viable cell numbers > 70%
- Cell viability (dose-range study) ([4]; 24 hr treatments): decreased in dose dependent manner
- HS-1793 related toxicity (reduced revertant numbers and/or thinning of the background lawn) ([5]; 5,000 μg/plate, absence or presence of S9 metabolic activation): not observed
- Revertant frequencies compared to concurrent vehicle control ([5]; any dose (78.1~5,000 μg/plate), any tester strain, with or without the S9 mix): No increases in revertant frequencies
- ROS and cellular DNA damage [6]: significantly decreased

Reference: paper PMC4206749 (Toxicological Research, 2014)
